Test results taken from ChEMBL document CHEMBL1143149, “Synthesis, metal ion binding, and biological evaluation of new anticancer 2-(2'-hydroxyphenyl)benzoxazole analogs of UK-1” (Bioorg Med Chem, 2008).
pIC50: −log10 of the molar value. The source made the active and inactive calls. The calls are words filed in the database; no cut-off is given here.

Experiments:
[1] = Enhancement of DNA binding affinity in presence of Cu2+/Ni2+
[2] = tested on: A549; assay: Cytotoxicity against human A549 cells by Alamar blue assay; type: functional, cell-based
Summary of the method: (§1)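 A549 cells in Ham's F-12 (Kaighn's) with 10% FBS and 1% penicillin/streptomycin. Seeded at 1-3×10^3 cells/well for 24 h at 37 °C, 5% CO2. Compound in DMSO added in duplicate at 0.001–50 μM final, then 72 h. Fresh medium plus AlamarBlue for 6 h; fluorescence ex 530/em 590 nm. % growth relative to time-zero and vehicle; IC50 from Hill-equation non-linear fit.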

[3] = tested on: MCF7; assay: Cytotoxicity against human MCF7 cells by Alamar blue assay; type: functional, cell-based
Summary of the method: (§2)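 MCF-7 cells in improved MEM (Richter's) with L-glutamine, 10% FBS and 1% penicillin/streptomycin. 1-3×10^3 cells/well preincubated 24 h at 37 °C, 5% CO2. DMSO solutions added in duplicate at 0.001–50 μM final, then 72 h exposure. AlamarBlue added for 6 h; fluorescence read ex 530/em 590 nm. IC50 by sigmoidal fit of % growth against time-zero and vehicle.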

[4] = tested on: MCF7; assay: Cytotoxicity against human MCF7 cells after 24 hrs; type: functional, cell-based; settings: MCF7, 24 h
[5] = tested on: MCF7; assay: Cytotoxicity against human MCF7 cells after 72 hrs; type: functional, cell-based; settings: MCF7, 72 h; summary of the method: as §2
[6] = tested on: A549; assay: Cytotoxicity against human A549 cells after 72 hrs; type: functional, cell-based; settings: A549, 72 h; summary of the method: as §1
[7] = tested on: MCF7; assay: Cytotoxicity against human MCF7 cells after 24 hrs in presence of CuCl2; type: functional, cell-based; settings: MCF7, 24 h
[8] = tested on: A549; assay: Cytotoxicity against human A549 cells after 72 hrs in presence of CuCl2; type: functional, cell-based; settings: A549, 72 h
Summary of the method: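 A549 cells in Ham's F-12 (Kaighn's) with 10% FBS and penicillin/streptomycin. Compound plus 10 μM CuCl2 for 72 h at 37 °C, 5% CO2, in duplicate. Viability by AlamarBlue fluorescence (ex 530/em 590 nm) after 6 h. IC50 from non-linear fit of % growth versus time-zero and vehicle controls.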

[9] = tested on: A549; assay: Cytotoxicity against human A549 cells after 24 hrs in presence of CuCl2; type: functional, cell-based; settings: A549, 24 h
[10] = tested on: A549; assay: Cytotoxicity against human A549 cells after 24 hrs; type: functional, cell-based; settings: A549, 24 h
[11] = tested on: MCF7; assay: Cytotoxicity against human MCF7 cells after 72 hrs in presence of CuCl2; type: functional, cell-based; settings: MCF7, 72 h
Summary of the method: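 MCF-7 cells in Richter's improved MEM with 10% FBS. Compound given with 10 μM CuCl2 for 72 h at 37 °C, 5% CO2, in duplicate. AlamarBlue for 6 h, fluorescence ex 530/em 590 nm. IC50 by non-linear Hill fit of % growth referenced to time-zero and vehicle wells.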

SMILES | Activity [1] | pIC50 [2] | pIC50 [3] | other results
COC(=O)c1cccc2oc(-c3cccc4oc(-c5ccccc5O)nc34)nc12 | – | – | – | pIC50 [4]: 4.51; pIC50 [5]: 5.77; pIC50 [6]: 6.00; pIC50 [7]: 5.34; pIC50 [8]: 6.70; pIC50 [9]: 5.35; pIC50 [10]: 4.77; pIC50 [11]: 5.92
COc1ccccc1-c1nc2c(C(=O)O)cccc2o1 | – | < 4.30 | < 4.30 | –
CCOC(=O)c1cccc2oc(-c3ccccc3O)nc12 | Active | 4.40 | 4.82 | –
CO[C@@]12[C@H](COC(N)=O)C3=C(C(=O)C(C)=C(N)C3=O)N1C[C@@H]1N[C@@H]12 [MITOMYCIN] | – | – | – | pIC50 [4]: 5.30; pIC50 [5]: 5.92; pIC50 [6]: 6.62; pIC50 [10]: 5.35
COC(=O)c1cccc2nc(-c3ccccc3O)oc12 | – | 4.46 | 5.15 | –

Continued, in another order:

Activity [1] | SMILES | pIC50 [2] | pIC50 [3] | other results
inactive | O=C(NCCOCCO)c1cccc2oc(-c3ccccc3O)nc12 | 4.39 | < 4.30 | –
inactive | O=C(NCCCCCCO)c1cccc2oc(-c3ccccc3O)nc12 | 4.41 | 4.51 | –
Active | COC(=O)c1cccc2oc(-c3ccccc3O)nc12 | 4.92 | 5.40 | –
Active | CNC(=O)c1cccc2oc(-c3ccccc3O)nc12 | 4.96 | 5.00 | –
Active | CCCCNC(=O)c1cccc2oc(-c3ccccc3O)nc12 | 4.85 | 4.52 | –
Active | O=C(OCCOCCOCCOCCO)c1cccc2oc(-c3ccccc3O)nc12 | 4.96 | 4.89 | –
